From ChEMBL document CHEMBL2202989, “New adamantane phenylalkylamines with σ-receptor binding affinity and anticancer activity, associated with putative antagonism of neuropathic pain” (J Med Chem, 2012)

How the values were obtained:
[1] = Growth inhibition of human MSC cells after 48 hrs by SRB assay; assay type: cell-based
Summary of the method: (§1)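 Cells grown in RPMI 1640 with 5% heat-inactivated FCS, 2 mM L-glutamine and antibiotics, 37 °C, 5% CO2. Seeded at 3500–30000 cells/well and left 24 h before dosing. DMSO solutions added at 10-fold dilutions from 100 to 0.01 μM for 48 h. Cells TCA-fixed and SRB-stained, absorbance read at 540 nm; GI50 derived against the time-zero plate.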

IGROV-1 = assay: Growth inhibition of human IGROV1 cells after 48 hrs by SRB assay; assay type: functional; conditions: IGROV-1, 48 h; summary of the method: as §1
HCT-15 = assay: Growth inhibition of human HCT15 cells after 48 hrs by SRB assay; assay type: functional; conditions: HCT-15, 48 h; summary of the method: as §1
BXPC-3 [2] = assay: Growth inhibition of human BxPC3 cells after 48 hrs by SRB assay; assay type: functional; conditions: BXPC-3, 48 h; summary of the method: as §1
[3] = Displacement of [3H]1,3-di-otolylguanidine from sigma 2 receptor in rat cerebral cortex membranes; assay type: cell membranes, Membrane
Summary of the method: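 Rat cerebral cortex membranes incubated with 5 nM [3H]DTG plus 300 nM (+)-pentazocine to mask σ1 sites, together with a range of test concentrations, 2 h at 22 °C in Tris-HCl, pH 7.4. Nonspecific binding defined with 10 μM haloperidol.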

[4] = Displacement of [3H]batrachotoxin benzoate from Na+ channel after 60 mins by liquid scintillation counting
Summary of the method: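 Na+ channel site 2 binding: vesicle preparation (150−500 μg protein) incubated 60 min with 20−25 nM [3H]BTX-B and 50 μg Leiurius quinquestriatus venom. Buffer was 130 mM choline chloride, 50 mM HEPES/Tris pH 7.4, glucose, MgSO4, KCl, BSA. Filtered on GF/C with cold washes; scintillation counting. Nonspecific binding defined with 250 μM veratridine.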

[5] = biological target: Sigma non-opioid intracellular receptor 1 (Homo sapiens, UniProt Q99720); assay: Displacement of [3H]-(+)-pentazocine from sigma 1 receptor in human Jurkat cell membrane; assay type: cell membranes
Summary of the method: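 Jurkat cell membranes incubated with 8 nM [3H](+)-pentazocine and a range of test concentrations for 2 h at 22 °C in Tris-HCl buffer, pH 7.4. Nonspecific binding defined with 10 μM haloperidol. Run in triplicate.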

DU-145 [6] = assay: Growth inhibition of human DU145 cells after 48 hrs by SRB assay; assay type: functional; conditions: DU-145, 48 h; summary of the method: as §1
U-251 = assay: Growth inhibition of human U251 cells after 48 hrs by SRB assay; assay type: functional; conditions: U-251, 48 h; summary of the method: as §1
PC-3 [7] = assay: Growth inhibition of human PC3 cells after 48 hrs by SRB assay; assay type: functional; conditions: PC-3, 48 h; summary of the method: as §1
HL-60(TB) = assay: Growth inhibition of human HL-60(TB) cells after 48 hrs by SRB assay; assay type: functional; conditions: HL-60, 48 h
Summary of the method: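 Cells kept in RPMI 1640 with 5% FCS at 37 °C, 5% CO2, and seeded 24 h before dosing. Compound given from DMSO at 10-fold dilutions, 100 to 0.01 μM, for 48 h. Cells fixed with TCA, stained with SRB, absorbance read at 540 nm. GI50 taken from a time-zero plate.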

NHDF = assay: (§2) Growth inhibition of human NHDF cells after 48 hrs by SRB assay; assay type: cell-based; conditions: nhdf, 48 h; summary of the method: as §1
[8] = as §2; assay type: cell-based; conditions: NHDF cells; summary of the method: as §1
HUVEC = assay: (§3) Growth inhibition of human HUVEC cells after 48 hrs by SRB assay; assay type: cell-based; conditions: huvec, 48 h; summary of the method: as §1
[9] = as §3; assay type: cell-based; conditions: HUVEC cells; summary of the method: as §1
HCT-116 = assay: Growth inhibition of human HCT116 cells after 48 hrs by SRB assay; assay type: functional; conditions: HCT-116, 48 h; summary of the method: as §1
SK-HEP1 = assay: Growth inhibition of human SKHEP1 cells after 48 hrs by SRB assay; assay type: functional; conditions: SK-HEP1, 48 h; summary of the method: as §1
MCF7 = assay: Growth inhibition of human MCF7 cells after 48 hrs by SRB assay; assay type: functional; conditions: MCF7, 48 h; summary of the method: as §1
PC-3 [10] = assay: Antitumor activity against human PC3 cells xenografted in SCID mouse assessed as tumor growth inhibition at 20 mg/kg, ip administered once a week for two cycles measured after 2 cycles relative to control; assay type: functional; conditions: PC-3, ip, route intraperitoneal, read-out: TGI
Summary of the method: (§4)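 PC3 xenografts were grown in SCID mice (10^6 cells per inoculum), 14 mice (28 tumors) per group, dosed ip from about 100 mm3. The test agent was given in 5% Tween 80; paclitaxel was given in Cremophor diluted in saline, with a vehicle of 1:1 ethanol/Cremophor diluted 1:3 in saline. Volume and %ΔT/ΔC were derived from caliper readings twice weekly. Occurrence of primary tumors and of axillary and bone metastases was scored (n = 7). Two-tailed t test.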

PC-3 [11] = assay: Antitumor activity against human PC3 cells xenografted in SCID mouse assessed as bone metastasis at 20 mg/kg, ip administered once a week for two cycles measured after 2 cycles relative to control; assay type: functional; conditions: route intraperitoneal; summary of the method: as §4
PC-3 [12] = assay: Antitumor activity against human PC3 cells xenografted in SCID mouse assessed as primary tumor occurrence at 20 mg/kg, ip administered once a week for two cycles measured after 2 cycles relative to control; assay type: functional; conditions: route intraperitoneal; summary of the method: as §4
DU-145 [13] = assay: Antitumor activity against human DU145 cells xenografted in SCID mouse assessed as tumor growth inhibition at 20 mg/kg, ip administered once a week for two cycles measured after 2 cycles relative to control; assay type: functional; conditions: DU-145, ip, route intraperitoneal, read-out: TGI
Summary of the method: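 DU145 xenografts were grown in SCID mice from 10^6-cell inocula, with at least 30 animals in total. Treatment started ip at a mean tumor volume of about 100 mm3. The test agent was given in 5% Tween 80; paclitaxel was dissolved in Cremophor and diluted in saline. Caliper volumes were taken twice weekly and %ΔT/ΔC calculated; two-tailed t test.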

PC-3 [14] = assay: Antitumor activity against human PC3 cells xenografted in SCID mouse assessed as axillary metastasis at 20 mg/kg, ip administered once a week for two cycles measured after 2 cycles relative to control; assay type: functional; conditions: route intraperitoneal; summary of the method: as §4
BXPC-3 [15] = assay: Antitumor activity against human BxPC3 cells xenografted in SCID mouse assessed as tumor growth inhibition at 10 mg/kg, ip administered 5 times a week for one cycle relative to control; assay type: functional; conditions: BXPC-3, ip, route intraperitoneal, read-out: TGI
[16] = read-out: LC50 (the source's name)

Sigma non-opioid intracellular receptor 1, sequence (Q99720 whole entry): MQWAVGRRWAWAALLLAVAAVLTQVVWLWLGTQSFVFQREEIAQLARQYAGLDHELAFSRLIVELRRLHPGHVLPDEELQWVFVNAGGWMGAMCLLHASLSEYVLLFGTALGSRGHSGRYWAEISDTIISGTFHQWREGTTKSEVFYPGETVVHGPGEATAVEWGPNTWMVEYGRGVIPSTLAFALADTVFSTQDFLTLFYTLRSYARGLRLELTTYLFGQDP

## c1ccc(C(c2ccc(CCCN3CCNCC3)cc2)C23CC4CC(CC(C4)C2)C3)cc1 (stereo unspecified)
[1]
  TGI: 7.28 µM
IGROV-1
  GI50: 3.29 µM
  TGI: 6.34 µM
IGROV-1; [16]
  CC50: 0.00939 µM
HCT-15
  GI50: 3.15 µM
  TGI: 6.13 µM
HCT-15; [16]
  CC50: 0.00911 µM
BXPC-3 [2]
  GI50: 3.38 µM
  LC50: 0.00944 µM
  TGI: 6.41 µM
[3]
  IC50: 0.461 µM
[4]
  IC50: > 1 µM
[5]
  IC50: 0.042 µM
DU-145 [6]
  GI50: 2.83 µM
  TGI: 5.65 µM
DU-145 [6]; [16]
  CC50: 0.00846 µM
U-251
  GI50: 3.3 µM
  TGI: 5.87 µM
U-251; [16]
  CC50: 0.00844 µM
PC-3 [7]
  GI50: 3.06 µM
  TGI: 5.71 µM
PC-3 [7]; [16]
  CC50: 0.00837 µM
HL-60(TB)
  GI50: 0.00301 µM
  TGI: 0.00822 µM
HL-60(TB); [16]
  CC50: 0.1 µM
NHDF
  LC50: 9.58 µM
  TGI: 6.82 µM
[8]
  GI50 at 48 h: 4.07 µM
HUVEC
  LC50: 100 µM
  TGI: 7.17 µM
[9]
  GI50 at 48 h: 3.97 µM
HCT-116
  GI50: 2.96 µM
  TGI: 5.85 µM
HCT-116; [16]
  CC50: 0.00874 µM
SK-HEP1
  GI50: 3.67 µM
  TGI: 6.19 µM
SK-HEP1; [16]
  CC50: 0.0087 µM
MCF7
  GI50: 3.1 µM
  TGI: 5.97 µM
MCF7; [16]
  CC50: 0.00884 µM

## CC(=O)O[C@H]1C(=O)[C@@]2(C)[C@H]([C@H](OC(=O)c3ccccc3)[C@]3(O)C[C@H](OC(=O)[C@H](O)[C@@H](NC(=O)c4ccccc4)c4ccccc4)C(C)=C1C3(C)C)[C@]1(OC(C)=O)CO[C@@H]1C[C@@H]2O [PACLITAXEL]
PC-3 [10]
  inhibition in vivo at 20 mg/kg: 79.1%
PC-3 [11]
  Activity: 86%
PC-3 [12]
  Activity: 100%
DU-145 [13]
  inhibition in vivo at 20 mg/kg: 26.6%
PC-3 [14]
  Activity: 14%

## Nc1ccn([C@@H]2O[C@H](CO)[C@@H](O)[C@@H]2O)c(=O)n1 [CYTARABINE]
BXPC-3 [15]
  inhibition in vivo at 10 mg/kg: 23.8%
